The record followed here is ChEMBL document CHEMBL1141604, “Benzenesulfonamide indole inhibitors of cytosolic phospholipase A2alpha: optimization of in vitro potency and rat pharmacokinetics for oral efficacy” (Bioorg Med Chem, 2008).

A value given as a limit tells only on which side of the number the result lay.

Series [1] in a line: Inhibition of human cPLA2-alpha assessed as cleavage of 7-hydroxycoumarinyl-gamma-linolenate. In outline: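 Substrate 90 µM GLU with 120 µM DTPC. Compounds in DMSO tested in duplicate. Fluorescence (ex 355/em 460 nm) read every 4 min for 84 min; inhibition from slope. IC50 averaged from at least two independent runs.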
Series [2] can be described thus: Inhibition of cPLA2-alpha in Sprague-Dawley rat whole blood assay in presence of A23187. In kind it is tissue-based. In outline: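 Heparinized blood from male Sprague-Dawley rats, taken by cardiac puncture. Preincubated 15 min at 37 °C with compound in DMSO, then stimulated 10 min at 37 °C with 5 µM A23187 (final). Stopped with 20 mM EDTA; plasma precipitated with cold methanol at −80 °C. TXB2 measured by immunoassay; IC50 values averaged from at least two independent runs.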

Series [3] is described as follows: Oral bioavailability in Sprague-Dawley rat at 25 mg/kg administered through MC/TW formulation. In kind it is ADME, organism-based. Conditions: in vivo. In outline:
(§1)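 Overnight-fasted male Sprague-Dawley rats (n = 3) gavaged in MC/TW or Phosal vehicle; compound at 37.5 mg/mL, diluted with water, dosed at 4 mL/kg. Jugular blood taken over 24 h; plasma analysed by LC/MS/MS. F calculated as the dose-normalized oral/iv AUC ratio, iv reference 2 mg/kg.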

Series [4] in a line: Clearance in Sprague-Dawley rat at 2 mg/kg, iv. The format is ADME, organism-based. Details: dose 2 mg/kg, route intravenous. The settings on record: in vivo. In short, it runs like this:
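Male Sprague-Dawley rats, 200–300 g, n = 3, given a single 2 mg/kg tail-vein bolus in 50% PEG-400/50% DMSO. Blood drawn via jugular cannula over 24 h and plasma acidified with HCl. Plasma levels measured by LC/MS/MS after acetonitrile precipitation with internal standard; quantitation limit 5 ng/mL. Clearance from non-compartmental analysis.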

The nature of series [5]: Oral bioavailability in Sprague-Dawley rat at 10 mg/kg administered through Phosal formulation. The settings on record: in vivo. The format is ADME, organism-based.
Series [6] in a line: Oral bioavailability in Sprague-Dawley rat at 5 mg/kg administered through MC/TW formulation. In kind it is ADME, organism-based. The settings on record: in vivo. In short, it runs like this: as §1
The nature of series [7]: Oral bioavailability in Beagle dog at 50 mg/kg administered through MC/TW formulation. In kind it is ADME, organism-based, Canis lupus familiaris. Conditions: in vivo. In short, it runs like this:
(§2)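 Fasted male Beagle dogs (n = 3) dosed orally in MC/TW or Phosal formulation, volume 4 or 6 mL/kg. Saphenous plasma collected over 24 h and measured by LC/MS/MS. F calculated as the dose-normalized oral/iv AUC ratio against 2 mg/kg iv.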

Series [8] is described as follows: Oral bioavailability in Sprague-Dawley rat at 25 mg/kg administered through Phosal formulation. In kind it is ADME, organism-based. The settings on record: in vivo. In short, it runs like this: as §1
Series [9] can be described thus: Oral bioavailability in Beagle dog at 50 mg/kg administered through Phosal formulation. Conditions: in vivo. In kind it is ADME, organism-based, Canis lupus familiaris. In outline: as §2
Series [10] is described as follows: Clearance in Beagle dog at 2 mg/kg, iv. The format is ADME, organism-based, Canis lupus familiaris. Further details: dose 2 mg/kg, route intravenous. The settings on record: in vivo. In outline:
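Male Beagle dogs, 8.5–13.0 kg, n = 3, fasted overnight, given 2 mg/kg iv in 20% DMSO/80% PEG-200. Saphenous blood sampled over 24 h and plasma acidified to about pH 4. Analysed by LC/MS/MS with internal standard. Clearance by non-compartmental methods.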

As to `O=C(O)c1ccc(CCCc2c(CCNS(=O)(=O)c3cccc(-c4ccccc4)c3)n(C(c3ccccc3)c3ccccc3)c3ccc(Cl)cc23)cc1`, the IC50 (usually the midpoint of a concentration-inhibition curve) in series [1] was found to be 180 nM; in series [2], 220 nM.

As for `O=C(O)c1ccc(CCCc2c(CCNS(=O)(=O)c3ccccc3Cl)n(C(c3ccccc3)c3ccccc3)c3ccc(Cl)cc23)cc1`, the bioavailability (as a rule, dose-corrected exposure relative to a reference, in per cent) in series [3] amounted to 13.7%. Besides, the results for the IC50 in [1] and in [2] were 100 nM and 200 nM, respectively. The clearance (commonly the rate of elimination divided by the concentration) in series [4] turned out to be 9.4 mL/min/kg.

In the case of `O=C(O)c1ccc(OCCc2c(CCNS(=O)(=O)c3c(Cl)cccc3Cl)n(C(c3ccccc3)c3ccccc3)c3ccc(Cl)cc23)cc1`, the bioavailability in series [3] came to 2.9%. Also, the IC50 was determined as 260 nM in series [1] and 210 nM in [2]. The compound also had a clearance in series [4] of 16.3 mL/min/kg.

Consider `COc1ccccc1S(=O)(=O)NCCc1c(CCCc2ccc(C(=O)O)cc2)c2cc(Cl)ccc2n1C(c1ccccc1)c1ccccc1`, for which, in series [3], the bioavailability was found to be 7.8%. Besides, the IC50 was determined as 100 nM in series [1] and 200 nM in series [2]. This compound also displayed a clearance in series [4] of 10.7 mL/min/kg.

In series [3], `O=C(O)c1ccc(CCCc2c(CCNS(=O)(=O)c3ccccc3OC(F)(F)F)n(C(c3ccccc3)c3ccccc3)c3ccc(Cl)cc23)cc1` had a bioavailability of 4.6%. For the same compound, the values for the IC50 in [1] and in series [2] were 100 nM and 200 nM, respectively. The same compound yielded a clearance in [4] of 5.2 mL/min/kg.

`O=C(O)c1ccc(OCCc2c(CCNS(=O)(=O)c3ccccc3F)n(C(c3ccccc3)c3ccccc3)c3ccc(Cl)cc23)cc1`: the bioavailability in series [3] turned out to be 6%. Besides, the IC50 is 600 nM in series [1] and 150 nM in series [2]. Besides, the clearance in series [4] was found to be 28 mL/min/kg.

`Cc1cccc(C)c1S(=O)(=O)NCCc1c(CCCc2ccc(C(=O)O)cc2)c2cc(Cl)ccc2n1C(c1ccccc1)c1ccccc1` yielded a bioavailability in series [3] of 1.3%. Also, the IC50 in series [1] was determined as 47 nM; in [2], 75 nM. In series [4], this compound registered a clearance of 10.5 mL/min/kg.

In series [3], `Cc1cccc(C)c1S(=O)(=O)NCCc1c(CCOc2ccc(C(=O)O)cc2)c2cc(Cl)ccc2n1C(c1ccccc1)c1ccccc1` gave a bioavailability of 6%. Besides, the IC50 in series [1] turned out to be 100 nM; in [2] it was 95 nM. The compound further came in with a clearance in series [4] of 6.1 mL/min/kg.

With `O=C(O)c1ccc(CCCc2c(CCNS(=O)(=O)Cc3ccccc3)n(C(c3ccccc3)c3ccccc3)c3ccc(Cl)cc23)cc1`, the results for the IC50 in [1] and in [2] were 40 nM and 80 nM, respectively. For the same compound, the bioavailability was 7.2% in [5] and 3.8% in series [6]. For the same compound, the clearance in series [4] came out at 13 mL/min/kg.

`O=C(O)c1ccc(OCCc2c(CCNS(=O)(=O)c3cccc(-c4ccccc4)c3)n(C(c3ccccc3)c3ccccc3)c3ccc(Cl)cc23)cc1`: the IC50 in [1] amounted to 570 nM; in series [2], 600 nM.

Take `COc1ccccc1S(=O)(=O)NCCc1c(CCOc2ccc(C(=O)O)cc2)c2cc(Cl)ccc2n1C(c1ccccc1)c1ccccc1`: the bioavailability in [3] is less than 0.1%. Moreover, the IC50 in series [1] worked out at 180 nM; in [2], 60 nM. The clearance in series [4] was 18.6 mL/min/kg.

`O=C(O)c1ccc(CCCc2c(CCNS(=O)(=O)c3ccccc3F)n(C(c3ccccc3)c3ccccc3)c3ccc(Cl)cc23)cc1` returned a bioavailability in series [3] of 4%. The values for the IC50 in series [1] and in series [2] were 190 nM and 220 nM, respectively. In addition, in series [4], the clearance is 8.8 mL/min/kg.

`O=C(O)c1ccc(OCCc2c(CCNS(=O)(=O)c3c(F)cccc3C(F)(F)F)n(C(c3ccccc3)c3ccccc3)c3ccc(Cl)cc23)cc1` returned a bioavailability in [3] of 3%. In addition, the IC50 was 180 nM in series [1] and 150 nM in series [2]. In series [4], this compound had a clearance of 15.3 mL/min/kg.

For the compound `Cc1ccccc1S(=O)(=O)NCCc1c(CCOc2ccc(C(=O)O)cc2)c2cc(Cl)ccc2n1C(c1ccccc1)c1ccccc1`, the values for the 50% inhibitory concentration (IC50) in [1] and in series [2] were 340 nM and 160 nM, respectively. Further, the clearance in series [4] turned out to be 61 mL/min/kg.

`O=C(O)c1ccc(OCCc2c(CCNS(=O)(=O)Cc3ccccc3)n(C(c3ccccc3)c3ccccc3)c3ccc(Cl)cc23)cc1` came in with a bioavailability in [3] of 3.9%. The figures for the IC50 in series [1] and in series [2] were 110 nM and 120 nM, respectively.

Turning to `Cc1ccccc1S(=O)(=O)NCCc1c(CCCc2ccc(C(=O)O)cc2)c2cc(Cl)ccc2n1C(c1ccccc1)c1ccccc1`, the bioavailability in series [3] came to 8.6%. Also, the IC50 in series [1] was 90 nM; in [2], 95 nM. For the same compound, the clearance in series [4] was 10.3 mL/min/kg.

On to `O=C(O)c1ccc(OCCc2c(CCNS(=O)(=O)c3ccccc3OC(F)(F)F)n(C(c3ccccc3)c3ccccc3)c3ccc(Cl)cc23)cc1`, for which, in [3], the bioavailability came out at 15.4%. For the same compound, the IC50 in series [1] is 350 nM; in series [2], 360 nM. The same compound displayed a clearance in series [4] of 12.4 mL/min/kg.

On to `O=C(O)c1ccc(OCCc2c(CCNS(=O)(=O)c3ccccc3Cl)n(C(c3ccccc3)c3ccccc3)c3ccc(Cl)cc23)cc1`, for which the bioavailability in series [3] amounted to 39%. Moreover, the IC50 in [1] amounted to 400 nM; in series [2], 550 nM. Moreover, the clearance in [4] came out at 31 mL/min/kg.

Compound `O=C(O)c1ccc(OCCc2c(CCNS(=O)(=O)Cc3ccc(Cl)c(Cl)c3)n(C(c3ccccc3)c3ccccc3)c3ccc(Cl)cc23)cc1` [ECOPLADIB] yielded a bioavailability in [3] of 6%. Besides, the IC50 in [2] came to 160 nM.

Regarding `O=C(O)c1ccc(CCCc2c(CCNS(=O)(=O)c3ccccc3Br)n(C(c3ccccc3)c3ccccc3)c3ccc(Cl)cc23)cc1`, the bioavailability in series [3] was 1.9%. Also, the IC50 in series [1] turned out to be 100 nM; in [2], 120 nM. Besides, the clearance in series [4] came out at 6.5 mL/min/kg.

For the compound `O=C(O)c1ccc(OCCc2c(CCNS(=O)(=O)c3ccccc3)n(C(c3ccccc3)c3ccccc3)c3ccc(Cl)cc23)cc1`, the figures for the IC50 in [1] and in [2] were 3000 nM and 1000 nM, respectively. For the same compound, the clearance in series [4] is 73 mL/min/kg.

For the compound `O=C(O)c1ccc(OCCc2c(CCNS(=O)(=O)c3ccccc3Br)n(C(c3ccccc3)c3ccccc3)c3ccc(Cl)cc23)cc1`, in series [3], the bioavailability was less than 0.2%. For the same compound, the figures for the IC50 in series [1] and in [2] were 520 nM and 320 nM, respectively. In series [4], this compound returned a clearance of 3.1 mL/min/kg.

Consider `Cc1cccc(C)c1CS(=O)(=O)NCCc1c(CCCc2ccc(C(=O)O)cc2)c2cc(Cl)ccc2n1C(c1ccccc1)c1ccccc1`, for which the bioavailability turned out to be 0.08% in series [7], 3.5% in series [8], 1.5% in [9] and 1% in series [3]. Also, the IC50 in series [1] amounted to 14 nM; in series [2], 30 nM. Also, the values for the clearance in series [4] and in [10] were 4 mL/min/kg and 0.6 mL/min/kg, respectively.

In [3], `O=C(O)c1ccc(OCCc2c(CCNS(=O)(=O)c3ccccc3-c3ccccc3)n(C(c3ccccc3)c3ccccc3)c3ccc(Cl)cc23)cc1` registered a bioavailability of less than 0.1%. Further, the figures for the IC50 in series [1] and in [2] were 110 nM and 150 nM, respectively. Also, the clearance in series [4] turned out to be 4.5 mL/min/kg.

In the case of `O=C(O)c1ccc(CCCc2c(CCNS(=O)(=O)c3ccccc3-c3ccccc3)n(C(c3ccccc3)c3ccccc3)c3ccc(Cl)cc23)cc1`, the bioavailability in series [3] worked out at 0.4%. Besides, the results for the IC50 in [1] and in series [2] were 40 nM and 60 nM, respectively. This compound yielded a clearance in series [4] of 2.3 mL/min/kg.

In the case of `O=C(O)c1ccc(CCCc2c(CCNS(=O)(=O)Cc3ccc(Cl)c(Cl)c3)n(C(c3ccccc3)c3ccccc3)c3ccc(Cl)cc23)cc1` [EFIPLADIB], the bioavailability in series [8] was 6%; in [3], 1%. Moreover, the IC50 in series [1] is 40 nM; in series [2] it was 70 nM.

Consider `O=C(O)c1ccc(CCCc2c(CCNS(=O)(=O)c3c(Cl)cccc3Cl)n(C(c3ccccc3)c3ccccc3)c3ccc(Cl)cc23)cc1`, for which the bioavailability in series [3] came to 3.8%. Also, the results for the concentration for half-maximal inhibition (IC50) in series [1] and in [2] were 60 nM and 100 nM, respectively. This compound also gave a clearance in series [4] of 8.5 mL/min/kg.
